Assays:
[1] = molecular target: T1, Inosine-5'-monophosphate dehydrogenase (Cryptosporidium parvum, UniProt Q8T6T2); experiment: Inhibition of Cryptosporidium parvum IMPDH assessed as reduction in NADH production
T1 sequence (Q8T6T2 whole entry): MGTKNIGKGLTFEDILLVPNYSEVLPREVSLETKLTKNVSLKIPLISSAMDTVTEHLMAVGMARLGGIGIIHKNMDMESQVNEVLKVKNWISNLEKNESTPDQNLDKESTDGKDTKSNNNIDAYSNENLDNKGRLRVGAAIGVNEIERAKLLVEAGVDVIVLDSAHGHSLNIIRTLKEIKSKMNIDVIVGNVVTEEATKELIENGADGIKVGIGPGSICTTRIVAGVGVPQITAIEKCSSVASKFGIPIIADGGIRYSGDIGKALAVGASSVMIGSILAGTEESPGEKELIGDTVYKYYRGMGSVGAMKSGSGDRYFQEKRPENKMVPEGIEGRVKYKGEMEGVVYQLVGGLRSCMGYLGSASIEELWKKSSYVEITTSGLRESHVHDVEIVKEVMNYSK
Summary of the method: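 Purified expressed CpIMPDH enzyme; activity followed by NADH production. IC50 taken as the average of three independent experiments unless otherwise noted.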

[2] = molecular target: Inosine-5'-monophosphate dehydrogenase 2 (Homo sapiens) (UniProt P12268); experiment: Inhibition of human IMPDH2 assessed as reduction in NADH production at 5 uM
Sequence of Inosine-5'-monophosphate dehydrogenase 2 (Homo sapiens) (P12268 2-514 limits assumed): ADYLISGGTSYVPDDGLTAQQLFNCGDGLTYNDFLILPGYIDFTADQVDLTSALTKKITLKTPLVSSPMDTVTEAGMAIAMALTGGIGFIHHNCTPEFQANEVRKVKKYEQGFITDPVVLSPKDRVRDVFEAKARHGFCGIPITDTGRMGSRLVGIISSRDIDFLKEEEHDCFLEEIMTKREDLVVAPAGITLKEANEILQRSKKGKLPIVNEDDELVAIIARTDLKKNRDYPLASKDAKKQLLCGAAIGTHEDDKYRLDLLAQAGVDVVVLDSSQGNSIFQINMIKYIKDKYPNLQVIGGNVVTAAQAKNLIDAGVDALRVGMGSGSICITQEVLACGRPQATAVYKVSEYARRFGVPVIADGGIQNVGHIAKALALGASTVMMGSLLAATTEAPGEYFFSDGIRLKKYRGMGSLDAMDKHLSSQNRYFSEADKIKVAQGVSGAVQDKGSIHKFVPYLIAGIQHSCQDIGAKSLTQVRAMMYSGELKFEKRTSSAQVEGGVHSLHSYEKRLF

| SMILES | IC50 [1] | inhibition [2] |
| --- | --- | --- |
| COc1cc(N(C)C(=O)Cn2ncc3c(=O)oc4ccccc4c32)ccc1Cl | > 5000 nM |  |
| O=C(Cn1ncc2c(=O)oc3ccccc3c21)Nc1ccc2ccccc2c1 | 67 nM | < 20% |
| COc1cc(NC(=O)Cn2ncc3c(=O)oc4cc(C)ccc4c32)ccc1Cl | 2000 nM |  |
| O=C(Cn1ncc2c(=O)oc3ccccc3c21)Nc1ccc2cc[nH]c2c1 | 120 nM | < 20% |
| COc1cc(NC(=O)Cn2ncc3c2-c2ccccc2OC3)ccc1Cl | 70 nM | < 20% |
| COc1ccc(NC(=O)Cn2ncc3c(=O)oc4ccccc4c32)cc1OC | 2500 nM |  |
| O=C(Cn1ncc2c(=O)oc3ccccc3c21)Nc1ccc2[nH]cnc2c1 | 2500 nM |  |
| COc1cc(NC(=O)C(C)n2ncc3c(=O)oc4ccccc4c32)ccc1Cl (stereo unspecified) | 63 nM | < 20% |
| O=C(Cn1ncc2c(=O)oc3ccccc3c21)Nc1ccc(Cl)c(Cl)c1 | 44 nM | < 20% |
| O=C(Cn1ncc2c(=O)oc3ccccc3c21)Nc1ccc2[nH]ccc2c1 | > 5000 nM |  |
| COc1cc(NC(=O)Cn2ncc3c(=O)oc4ccccc4c32)ccc1Cl | 20 nM | < 20% |
| O=C(Cn1ncc2c(=O)oc3ccccc3c21)Nc1ccc2c(c1)OCCO2 | 190 nM | < 20% |
| COc1cc(NC(=O)Cn2ncc3c2-c2ccccc2CC3)ccc1Cl | 100 nM | < 20% |
| O=C(Cn1ncc2c(=O)oc3ccccc3c21)Nc1cccc(Cl)c1 | > 5000 nM |  |
| O=C(Cn1ncc2c(=O)oc3ccccc3c21)Nc1ccc2ncccc2c1 | 80 nM | < 20% |
| O=C(Cn1ncc2c(=O)oc3ccccc3c21)Nc1ccc(F)cc1 | 460 nM | < 20% |
| COc1cccc(NC(=O)Cn2ncc3c(=O)oc4ccccc4c32)c1 | 1500 nM |  |
| O=C(Cn1ncc2c(=O)oc3ccccc3c21)Nc1ccccc1Cl | > 5000 nM |  |
| O=C(Cn1ncc2c(=O)oc3ccccc3c21)Nc1ccc(C(F)(F)F)cc1 | 580 nM | < 20% |
| O=C(Cn1ncc2c(=O)oc3ccccc3c21)Nc1ccc(Cl)cc1Cl | > 5000 nM |  |

Source: ChEMBL document CHEMBL3351328
